This is a sample that favours compounds with a hit; in the whole collection about 2.2% have one here.
FLuc act counter: firefly luciferase counter-screen for stimulation assays | P08659 | AID 1027 | ATPlite luciferase biochemical, luminescence, 10 min; 0 = ATP-free wells, 1 = DMSO control | 200,000 tested, under 10 active | activation factor at 10 µM;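 active means luciferase activation factor, scaled between plate controls, of at least 2 with compound at 10 µM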
Target sequence (P08659 whole entry, looked up): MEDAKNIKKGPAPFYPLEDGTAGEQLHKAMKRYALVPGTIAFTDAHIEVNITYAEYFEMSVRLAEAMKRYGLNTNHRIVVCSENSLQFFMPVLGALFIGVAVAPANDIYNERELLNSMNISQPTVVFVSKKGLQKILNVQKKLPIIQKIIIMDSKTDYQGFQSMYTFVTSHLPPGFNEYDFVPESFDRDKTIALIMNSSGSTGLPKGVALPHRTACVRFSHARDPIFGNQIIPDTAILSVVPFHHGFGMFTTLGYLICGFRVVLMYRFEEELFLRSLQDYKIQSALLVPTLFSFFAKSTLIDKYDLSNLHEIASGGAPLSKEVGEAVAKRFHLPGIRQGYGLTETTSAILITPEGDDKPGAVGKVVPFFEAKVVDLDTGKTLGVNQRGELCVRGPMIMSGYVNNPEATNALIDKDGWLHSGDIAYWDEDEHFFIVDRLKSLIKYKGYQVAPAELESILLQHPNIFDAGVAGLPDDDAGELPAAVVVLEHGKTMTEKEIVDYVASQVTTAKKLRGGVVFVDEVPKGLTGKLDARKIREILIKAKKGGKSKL
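System: luciferase plus luciferin reagent, cell-free; medium: PBS as buffer for the ATP substrate; dosing: test compounds dosed from 2 mM stocks in 100% DMSO; timing: 10 min post-reagent at room temperature; measured by: luminescence measurement of luciferase light output; evaluation: luciferase activation, seen as luminescence increase over controls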
FLuc inhib CS: Photinus pyralis luciferase inhibition counter-screen | P08659 | ATPLite firefly luciferase biochemical luminescence, 10 min | inhibition, % at 10 µM | hit rate 1.5% among 200,000 | AID 1006;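 active means inhibition above about 50% when tested at 10 µM, limit read from the data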
C8 TRAIL sens: sensitizes caspase-8 expressing cells to TRAIL; NB7+C8 cells + TRAIL, ATPlite viability luminescence; inhibition (viability loss, TRAIL sensitization), % at 10 µM; hit rate 1% among 360,000; AID 624354;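 active means compounds causing at least 50% loss of cell viability in the single-dose screen, relative to plate controls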
APP 5'UTR act: activates APP 5'UTR luciferase reporter; SH-SY5Y APP 5'UTR luciferase reporter, luminescence; zero percent = DMSO vehicle wells; activation, % at 2 µM; hit rate 1% among 190,000; AID 1276;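 active means activation above a set limit, based on mean plus 3 SD of controls, cut at about 140% in these data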
NF-kB expr up: NF-kB expression increase, human neuronal cells | fold change at 12.5 µM | hit rate 1.6% among 190,000 | NF-kB reporter expression; active compounds read high | AID 1239; in the data active means fold change above about 3.3
PPC-1+TRAIL kill: PPC-1 cancer cell killing with TRAIL present; PPC-1 cells + TRAIL, ATPLite viability luminescence; cell killing (% activity), % at 4 µM or 5 µM; hit rate 0.41% among 220,000; AID 1443;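 active means cell killing above 50% in the first pass at 4 µM, then a duplicate retest at 5 µM averaging 50% or more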;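 further: plate controls were cells with TRAIL plus DMSO for no effect and medium-only wells lacking cells for full effect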
Starred values were filed as active, the others as inactive; . = no result given.

SMILES	FLuc act counter	FLuc inhib CS	C8 TRAIL sens	APP 5'UTR act	NF-kB expr up	PPC-1+TRAIL kill
C=CCOc1ccc2c(OC)c3ccoc3nc2c1OC	0.5	54*	46	32	1.8	34
COc1ccc(N=Nc2ccc(N)nc2N)cc1	.	.	0	.	.	14
CC(=O)Nc1cccc(-c2csc(Nc3ccc(Cl)cn3)n2)c1	0.8	19	8	182*	6.5*	28
CCOC(=O)c1ccc2c(c1)n(CC)c(/C=C/N(C)c1ccccc1)[n+]2CC	1.1	-5	38	-5	0.55	20
CCOc1ccc(C(=O)O/N=C(\N)c2ccccn2)cc1	.	.	93*	.	.	.
O=C(Nc1cccc(O)c1)c1noc2c1CCc1ccccc1-2	0.1	87*	71*	195*	6.1*	7
CCCCn1nnnc1C(c1ccccc1)N1CCN(C/C=C/c2ccccc2)CC1 (stereo not given)	.	.	-6	.	.	.
O=C(OCc1ccccc1)N(CCCCN(CCCNCc1ccccc1)C(=O)OCc1ccccc1)CCCNCc1ccccc1	.	.	96*	.	.	.
Cc1ccc(C(=O)Nc2nc3ccc(S(C)(=O)=O)cc3s2)o1	0.3	74*	49	103	2.1	48
Cc1ccc(-n2c(C3CC3c3ccc(Cl)cc3)n[nH]c2=S)cc1 (stereo not given)	1.1	-8	59*	2	1.1	-14
CCCn1nc(NC(=O)c2ccco2)c2cc3cc(C)ccc3nc21	.	.	3	.	.	25
Brc1cccc(-c2nc3c4ccccc4ccn3c2Cc2ccsc2)c1	.	.	34	.	.	.
Cc1nc2ccc(S(=O)(=O)CCC(=O)NCCc3ccccc3)cc2s1	.	.	13	.	.	.
Cc1cc(C)nc(Nc2nc3ccccc3s2)n1	0.9	8	6	147*	1.2	4
COc1ccccc1N1CCN(C2=Nc3cccc4cccc2c34)CC1	0.2	78*	67*	85	2	47
CC(=O)C1=CCC(c2ccccc2)N(Cc2ccccc2)C1 (stereo not given)	.	.	-9	.	.	.
COc1ccc(/C=C2/SC(=S)N(CCC(=O)N3CCN(C)CC3)C2=O)cc1	.	.	1	.	.	.
Oc1ccc(Br)cc1/C=N/N1CCCCC1	0.8	23	5	54	4*	-7
O=C(N/N=C/c1ccc[nH]1)c1c[nH]c2ccccc12	.	.	78*	.	.	.
Cc1cc(N/N=C/c2ccc(Cl)cc2)nc(NCc2ccccc2)n1	0.6	36	28	14	0.85	16
COc1ccc(C(=O)N2CCN(c3ncnc4c(-c5ccccc5)nsc34)CC2)cc1	1.1	-9	36	4	1	8
CN1CCN(CC(=O)N2c3ccccc3C(C)(c3ccc(Cl)cc3)CC2(C)C)CC1 (stereo not given)	1.1	-10	-7	-3	2.4	-9
N#Cc1cnn(-c2nc3sc4c(c3c(=O)[nH]2)CCCC4)c1N	0.4	60*	42	-6	0.99	36
COc1ccccc1N1CCN(S(=O)(=O)CCNC(=O)CCc2ccccc2)CC1	.	.	7	.	.	.
O=C(NCCC1=CCCCC1)c1coc(=O)c(Br)c1	1	-5	53*	-28	1.6	10
SMILES	FLuc act counter	FLuc inhib CS	C8 TRAIL sens	APP 5'UTR act	NF-kB expr up	PPC-1+TRAIL kill
O=C(Oc1c(CN2CCOCC2)cc(Cl)c2cccnc12)c1ccc(F)cc1	1.1	-5	55*	-37	7.6*	35
Cc1ccc(-c2cc(C(=O)NCCCN3CCOCC3)no2)cc1	1	-1	2	-12	0.74	-5
COCCN(C(=O)COC(=O)c1c(NC(C)=O)sc(C)c1C)c1c(N)n(Cc2ccccc2)c(=O)[nH]c1=O	.	.	51*	.	.	.
Cc1cc(C)c(NC(=O)C2CCN(S(C)(=O)=O)CC2)c(C)c1	.	.	2	.	.	.
O=C1CCC(OCc2ccccc2)CCN1[C@H](CSc1ccccc1)Cc1ccccc1 (stereo not given in full)	.	.	0	.	.	.
COc1ccc(NC(=O)Nc2nc3ccccc3s2)cc1	.	.	9	.	.	-8
O=C(/C=C/c1cnc2ccccc2n1)NC12CC3CC(CC(C3)C1)C2	0.6	42	3	190*	1	23
Cn1nc(C(C)(C)C)cc1C(=O)N1CCCCC1c1cc(C(=O)Nc2ccccc2Cl)no1 (stereo not given)	.	.	11	.	.	.
CCOc1cc(C(=O)CCC(=O)OCC(=O)Nc2ccc(F)cc2)ccc1O	.	.	-20	.	.	.
COC(=O)[C@]1(C)CCC[C@@]2(C)C3CC[C@@]4(C)C[C@]3(CCC21)CC(=O)N4 (stereo not given in full)	.	.	-6	.	.	.
N#CC1=C(N)N2C(=C(C#N)C1c1ccc(Br)cc1)Nc1ccccc12 (stereo not given)	1.1	-6	.	-10	0.56	4
CCOC(=O)C1CCCN(C(=O)c2cncc(Br)c2)CC1 (stereo not given)	.	.	-24	.	.	.
CCC(C)Nc1ccc(NC(C)CC)cc1 (stereo not given)	.	.	77*	.	.	.
CCCc1cc(C(=O)Nc2ccc(C)cc2)no1	0.7	27	-2	21	2.1	-1
Clc1ccc(-c2cc(CSc3ccccc3)on2)cc1	1	4	7	.	6.2*	19
Cc1cnc(CNC(=O)C2(C)CCCN2CC(C)C)cn1 (stereo not given)	.	.	-8	.	.	.
C#CCOCCOCCOCCNc1nc(N2CCN(C(=O)CCCCCCCCCCNC(=O)Cn3cc(CCCCCN)nn3)CC2)nc(N2CCN(C(=O)CCCCCCCCCCNC(=O)[C@H]([C@@H](C)CC)n3cc(CCCCCN)nn3)CC2)n1	.	.	75*	.	.	.
COc1ccc(CCNC(=O)c2ccc(CSc3ccc(Cl)cc3)o2)cc1OC	.	.	12	.	.	.
Nc1nc(-c2nc3ccccc3[nH]2)cs1	0.4	63*	36	140*	4.3*	-16
C#CCOCCOCCOCCNc1nc(N2CCN(C(=O)CCCCCCCCCCNC(=O)[C@H](CCCCN)n3cc(C)nn3)CC2)nc(N2CCN(C(=O)CCCCCCCCCCNC(=O)[C@@H]([C@H](C)CC)n3cc(CCCCCN)nn3)CC2)n1	.	.	97*	.	.	.
Cn1nc(C(C)(C)C)cc1C(=O)N1CCCCC1c1cc(C(=O)NCc2cccnc2)no1 (stereo not given)	.	.	7	.	.	.
Cc1ccc(C(=O)N/N=C2\CCc3ccccc32)c(C)c1	0.4	62*	48	127	5.7*	24
COc1ccc(S(=O)(=O)N(C)C[C@H]2OCc3cn(nn3)CCCC(=O)N([C@@H](C)CO)C[C@@H]2C)cc1	.	.	4	.	.	.
O=C(Nc1ccc(F)c(Cl)c1)c1ccc2sc([C@H]3C[C@H](O)[C@@H](CO)O3)nc2c1	.	.	21	.	.	.
COc1ccc(-c2sc3ccccc3c2-c2ccc(OCCN(C)C)cc2)cc1	.	.	79*	.	.	.
COc1cccc(CNC(=O)[C@@H]2CCCN2C(=O)[C@H]2CCCCN2S(=O)(=O)c2ccc(OC)c(C)c2)c1	.	.	19	.	.	.
CCC(=O)N1CCC1(C)C(=O)Nc1nccs1 (stereo not given)	.	.	8	.	.	.
CCC(=O)Nc1ccc(C(=O)OCc2ccccc2)cc1	1	-3	2	24	1.3	9
Cc1ccc(-c2nc3ccccc3n2C)o1	0.3	68*	34	46	3.6*	45
Cc1nn(C(=O)c2cccs2)c(N)c1-c1ccccc1	0.7	33	3	17	3.4*	5
